Source: ChEMBL document CHEMBL5674890, “Selective inhibition of CBP/p300 HAT by A-485 results in suppression of lipogenesis and hepatic gluconeogenesis” (Cell Death Dis, 2020)
Active and inactive are the calls of the source.

Tests used:
Mus musculus [1] = assay: Anti-obesity activity in C57BL/6 mouse supplemented with high fat diet assessed as decrease in total fat mass at 20 mg/kg/day, ip administered for 1 week; format: functional, organism-based; conditions: time 1.0 weeks
In short: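 Male C57BL/6 mice fed high-fat diet for 14 weeks from 5 weeks of age, then ip 20 mg·kg−1·day−1 for 7 days. Body weight, EchoMRI lean/fat mass, and random or 16 h-fasted blood glucose recorded, as the line states.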

Mus musculus [2] = assay: Inhibition of lipogenesis in C57BL/6 mouse supplemented with high-fat diet assessed as decrease in ChREBP mRNA expression at 20 mg/kg/day, ip administered for 1 week measured by RT-qPCR assay; format: functional, organism-based; conditions: time 1.0 weeks
In short: (§1)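 Male C57BL/6 mice were fed high-fat diet for 14 weeks from 5 weeks of age, then injected ip with 20 mg·kg−1·day−1 for 7 days or given vehicle. Epididymal and inguinal WAT were weighed, examined by H&E, and analysed. Transcripts were measured by Trizol/SYBR Green RT-qPCR; proteins by western blot. n = 5–9; mean ± SEM.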

Mus musculus [3] = assay: Inhibition of lipogenesis in C57BL/6 mouse supplemented with high-fat diet assessed as decrease in SREBP-1c mRNA expression at 20 mg/kg/day, ip administered for 1 week measured by RT-qPCR assay; format: functional, organism-based; conditions: time 1.0 weeks; in short: as §1
Mus musculus [4] = assay: Inhibition of lipogenesis in C57BL/6 mouse supplemented with normal chow diet assessed as decrease in FABP4 mRNA expression at 20 mg/kg/day, ip administered for 1 week measured measured by RT-qPCR assay; format: functional, organism-based; conditions: time 1.0 weeks
In short: (§2)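 Eight-week-old male C57BL/6 mice on normal chow were given 20 mg·kg−1·day−1 ip daily for 7 days or vehicle. Epididymal WAT was collected. Lipogenic, adipogenic and fatty-acid-oxidation transcripts were quantified by Trizol extraction and SYBR Green RT-qPCR. FAS, ACC, PPARγ and C/EBPα protein were assessed by western blot. n = 5–9; mean ± SEM.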

Mus musculus [5] = assay: Inhibition of lipogenesis in C57BL/6 mouse supplemented with normal chow diet assessed as decrease in LPL mRNA expression at 20 mg/kg/day, ip administered for 1 week measured measured by RT-qPCR assay; format: functional, organism-based; conditions: time 1.0 weeks; in short: as §2
Mus musculus [6] = assay: Inhibition of lipogenesis in C57BL/6 mouse supplemented with high-fat diet assessed as decrease in FABP4 mRNA expression at 20 mg/kg/day, ip administered for 1 week measured measured by RT-qPCR assay; format: functional, organism-based; conditions: time 1.0 weeks; in short: as §1
Adipocyte = assay: Inhibition of lipogenesis in mouse adipocytes isolated stromal vascular cells assessed as decrease in FABP4 mRNA expression measured after 24 hrs by RT-qPCR assay; format: functional, cell-based
In short: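 Stromal vascular cells from inguinal WAT of C57BL/6 mice, grown in DMEM/F12 + 10% FBS at 37 °C, 10% CO2. At confluence, induced 48 h with 5 μg/ml insulin, 1 μM dexamethasone, 0.5 mM isobutylmethylxanthine, then 6 days in 5 μg/ml insulin; fully differentiated day 8. Mature adipocytes exposed to inhibitor 24 h. Total RNA by Trizol, SYBR Green RT-qPCR; protein by western blot.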

Hepatocyte [7] = assay: Inhibition of lipogenesis in mouse primary hepatocytes assessed as decrease in ACC mRNA expression at 3 uM in presence of 100 nM insulin and 5 to 25 mM glucose measured after 18 hrs by RT-qPCR assay; format: functional, cell-based
In short: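 Primary hepatocytes isolated from C57BL/6 mice by two-step perfusion. Cells incubated 18 h with 3 μM inhibitor, with 0 or 100 nM insulin and 5 or 25 mM glucose. Transcripts quantified by SYBR Green RT-qPCR after Trizol RNA extraction; proteins by western blot of lysates. Mean ± SEM.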

Hepatocyte [8] = assay: Inhibition of glucogenesis in mouse primary hepatocytes stimulated with 100 uM 8-Br-cAMP assessed as effect on pCREB protein expression at 3 uM measured after 1 hr by western blot analysis; format: functional, cell-based
In short: (§3)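 Primary hepatocytes from C57BL/6 mice, isolated by two-step perfusion, were co-treated with 3 μM A-485 and 100 μM 8-Br-cAMP for 1 h. Phospho-CREB, phospho-AMPK and phospho-TORC2 were detected by western blot of cell lysates. Three independent experiments; mean ± SEM.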

Hepatocyte [9] = assay: Inhibition of glucogenesis in mouse primary hepatocytes stimulated with 100 uM 8-Br-cAMP assessed as effect on pTORC2 protein expression at 3 uM measured after 1 hr by western blot analysis; format: functional, cell-based; in short: as §3
[10] = target: CREB-binding protein/Histone acetyltransferase p300 (Homo sapiens) (UniProt Q09472+Q92793); assay: Inhibition of CBP/p300 in human HEK293T cells expressing HA-FOXO1 stimulated with 100 uM 8-Br-cAMP assessed as decrease in FOXO1 abundance in nucleus at 3 uM measured after 24 hrs by immunofluorescence analysis; format: cell-based; conditions: time 3.0 hrs, in the assay text read “3 hrs” for “24 hrs”
In short: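 HEK293T cells transfected with HA-FOXO1 plasmid for 24 h, then treated 3 h with 3 μM compound and 100 μM 8-Br-cAMP. Staining steps: fixed in 10% formalin, permeabilized 0.1% Triton X100, blocked 5% BSA, anti-HA (1:200) overnight at 4 °C, FITC secondary, DAPI. Localization imaged by fluorescence microscopy.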

CREB-binding protein/Histone acetyltransferase p300 (Homo sapiens), sequence (Q09472 whole entry, looked up): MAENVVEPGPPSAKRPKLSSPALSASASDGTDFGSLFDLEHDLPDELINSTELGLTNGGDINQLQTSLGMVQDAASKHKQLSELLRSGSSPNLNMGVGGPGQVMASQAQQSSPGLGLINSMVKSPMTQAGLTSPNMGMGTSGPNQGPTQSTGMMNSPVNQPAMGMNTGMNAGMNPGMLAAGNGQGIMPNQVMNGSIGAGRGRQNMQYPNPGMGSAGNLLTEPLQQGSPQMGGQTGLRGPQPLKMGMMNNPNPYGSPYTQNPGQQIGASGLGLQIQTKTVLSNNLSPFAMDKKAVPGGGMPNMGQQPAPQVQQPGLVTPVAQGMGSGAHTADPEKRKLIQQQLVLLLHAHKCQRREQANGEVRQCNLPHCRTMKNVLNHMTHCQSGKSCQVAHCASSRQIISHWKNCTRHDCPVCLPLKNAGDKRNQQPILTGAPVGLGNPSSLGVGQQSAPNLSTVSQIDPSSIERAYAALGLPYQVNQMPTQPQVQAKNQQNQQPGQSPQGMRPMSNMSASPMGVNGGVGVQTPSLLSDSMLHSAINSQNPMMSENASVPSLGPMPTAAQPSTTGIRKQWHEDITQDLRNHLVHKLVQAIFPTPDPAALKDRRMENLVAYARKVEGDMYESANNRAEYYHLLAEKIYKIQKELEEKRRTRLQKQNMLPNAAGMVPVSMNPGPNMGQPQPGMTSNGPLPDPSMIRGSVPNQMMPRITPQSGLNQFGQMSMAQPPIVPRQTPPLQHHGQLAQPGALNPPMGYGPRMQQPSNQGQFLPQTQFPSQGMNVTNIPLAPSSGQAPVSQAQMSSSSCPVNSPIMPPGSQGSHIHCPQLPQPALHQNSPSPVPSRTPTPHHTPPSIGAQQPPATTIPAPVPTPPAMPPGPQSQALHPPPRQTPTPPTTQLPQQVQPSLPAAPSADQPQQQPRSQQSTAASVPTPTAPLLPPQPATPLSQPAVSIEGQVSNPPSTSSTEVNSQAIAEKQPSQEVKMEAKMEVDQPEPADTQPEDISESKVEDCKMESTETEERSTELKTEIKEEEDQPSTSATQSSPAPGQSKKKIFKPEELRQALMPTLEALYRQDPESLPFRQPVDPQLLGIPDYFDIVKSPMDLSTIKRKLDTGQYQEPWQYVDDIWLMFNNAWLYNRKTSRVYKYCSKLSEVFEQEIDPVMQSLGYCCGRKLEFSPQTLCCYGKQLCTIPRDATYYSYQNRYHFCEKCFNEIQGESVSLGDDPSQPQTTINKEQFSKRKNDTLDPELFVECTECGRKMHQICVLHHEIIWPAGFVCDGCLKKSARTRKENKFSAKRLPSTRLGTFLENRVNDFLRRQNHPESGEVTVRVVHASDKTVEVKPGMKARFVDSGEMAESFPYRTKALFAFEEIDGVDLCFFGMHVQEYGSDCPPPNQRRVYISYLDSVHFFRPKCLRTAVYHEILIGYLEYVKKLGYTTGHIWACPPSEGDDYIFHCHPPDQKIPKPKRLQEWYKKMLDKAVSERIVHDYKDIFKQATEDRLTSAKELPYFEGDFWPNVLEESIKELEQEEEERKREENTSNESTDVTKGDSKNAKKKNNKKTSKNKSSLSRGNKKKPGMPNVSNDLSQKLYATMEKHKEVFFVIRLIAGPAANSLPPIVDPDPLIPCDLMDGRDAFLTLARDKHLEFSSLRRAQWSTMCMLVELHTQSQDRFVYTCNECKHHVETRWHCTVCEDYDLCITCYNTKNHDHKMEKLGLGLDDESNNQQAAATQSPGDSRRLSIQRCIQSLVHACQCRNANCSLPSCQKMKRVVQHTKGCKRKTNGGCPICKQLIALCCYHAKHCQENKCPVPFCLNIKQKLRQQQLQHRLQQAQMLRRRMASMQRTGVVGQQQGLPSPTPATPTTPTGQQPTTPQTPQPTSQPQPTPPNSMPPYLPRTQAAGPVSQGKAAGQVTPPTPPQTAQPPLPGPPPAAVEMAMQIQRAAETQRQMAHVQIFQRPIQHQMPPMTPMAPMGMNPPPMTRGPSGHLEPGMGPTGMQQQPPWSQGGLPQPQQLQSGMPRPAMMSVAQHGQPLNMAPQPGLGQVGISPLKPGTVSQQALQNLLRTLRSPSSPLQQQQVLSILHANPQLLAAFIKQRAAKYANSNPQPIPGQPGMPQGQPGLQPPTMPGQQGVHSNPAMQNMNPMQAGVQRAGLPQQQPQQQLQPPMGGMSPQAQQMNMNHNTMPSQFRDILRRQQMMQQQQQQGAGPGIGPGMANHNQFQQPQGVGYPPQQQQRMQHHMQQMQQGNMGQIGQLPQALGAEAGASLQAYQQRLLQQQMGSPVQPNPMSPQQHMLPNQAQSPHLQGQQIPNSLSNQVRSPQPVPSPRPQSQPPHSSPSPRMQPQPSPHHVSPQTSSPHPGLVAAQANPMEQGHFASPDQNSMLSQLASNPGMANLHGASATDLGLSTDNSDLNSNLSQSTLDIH
CREB-binding protein/Histone acetyltransferase p300 (Homo sapiens), sequence (Q92793 whole entry, looked up): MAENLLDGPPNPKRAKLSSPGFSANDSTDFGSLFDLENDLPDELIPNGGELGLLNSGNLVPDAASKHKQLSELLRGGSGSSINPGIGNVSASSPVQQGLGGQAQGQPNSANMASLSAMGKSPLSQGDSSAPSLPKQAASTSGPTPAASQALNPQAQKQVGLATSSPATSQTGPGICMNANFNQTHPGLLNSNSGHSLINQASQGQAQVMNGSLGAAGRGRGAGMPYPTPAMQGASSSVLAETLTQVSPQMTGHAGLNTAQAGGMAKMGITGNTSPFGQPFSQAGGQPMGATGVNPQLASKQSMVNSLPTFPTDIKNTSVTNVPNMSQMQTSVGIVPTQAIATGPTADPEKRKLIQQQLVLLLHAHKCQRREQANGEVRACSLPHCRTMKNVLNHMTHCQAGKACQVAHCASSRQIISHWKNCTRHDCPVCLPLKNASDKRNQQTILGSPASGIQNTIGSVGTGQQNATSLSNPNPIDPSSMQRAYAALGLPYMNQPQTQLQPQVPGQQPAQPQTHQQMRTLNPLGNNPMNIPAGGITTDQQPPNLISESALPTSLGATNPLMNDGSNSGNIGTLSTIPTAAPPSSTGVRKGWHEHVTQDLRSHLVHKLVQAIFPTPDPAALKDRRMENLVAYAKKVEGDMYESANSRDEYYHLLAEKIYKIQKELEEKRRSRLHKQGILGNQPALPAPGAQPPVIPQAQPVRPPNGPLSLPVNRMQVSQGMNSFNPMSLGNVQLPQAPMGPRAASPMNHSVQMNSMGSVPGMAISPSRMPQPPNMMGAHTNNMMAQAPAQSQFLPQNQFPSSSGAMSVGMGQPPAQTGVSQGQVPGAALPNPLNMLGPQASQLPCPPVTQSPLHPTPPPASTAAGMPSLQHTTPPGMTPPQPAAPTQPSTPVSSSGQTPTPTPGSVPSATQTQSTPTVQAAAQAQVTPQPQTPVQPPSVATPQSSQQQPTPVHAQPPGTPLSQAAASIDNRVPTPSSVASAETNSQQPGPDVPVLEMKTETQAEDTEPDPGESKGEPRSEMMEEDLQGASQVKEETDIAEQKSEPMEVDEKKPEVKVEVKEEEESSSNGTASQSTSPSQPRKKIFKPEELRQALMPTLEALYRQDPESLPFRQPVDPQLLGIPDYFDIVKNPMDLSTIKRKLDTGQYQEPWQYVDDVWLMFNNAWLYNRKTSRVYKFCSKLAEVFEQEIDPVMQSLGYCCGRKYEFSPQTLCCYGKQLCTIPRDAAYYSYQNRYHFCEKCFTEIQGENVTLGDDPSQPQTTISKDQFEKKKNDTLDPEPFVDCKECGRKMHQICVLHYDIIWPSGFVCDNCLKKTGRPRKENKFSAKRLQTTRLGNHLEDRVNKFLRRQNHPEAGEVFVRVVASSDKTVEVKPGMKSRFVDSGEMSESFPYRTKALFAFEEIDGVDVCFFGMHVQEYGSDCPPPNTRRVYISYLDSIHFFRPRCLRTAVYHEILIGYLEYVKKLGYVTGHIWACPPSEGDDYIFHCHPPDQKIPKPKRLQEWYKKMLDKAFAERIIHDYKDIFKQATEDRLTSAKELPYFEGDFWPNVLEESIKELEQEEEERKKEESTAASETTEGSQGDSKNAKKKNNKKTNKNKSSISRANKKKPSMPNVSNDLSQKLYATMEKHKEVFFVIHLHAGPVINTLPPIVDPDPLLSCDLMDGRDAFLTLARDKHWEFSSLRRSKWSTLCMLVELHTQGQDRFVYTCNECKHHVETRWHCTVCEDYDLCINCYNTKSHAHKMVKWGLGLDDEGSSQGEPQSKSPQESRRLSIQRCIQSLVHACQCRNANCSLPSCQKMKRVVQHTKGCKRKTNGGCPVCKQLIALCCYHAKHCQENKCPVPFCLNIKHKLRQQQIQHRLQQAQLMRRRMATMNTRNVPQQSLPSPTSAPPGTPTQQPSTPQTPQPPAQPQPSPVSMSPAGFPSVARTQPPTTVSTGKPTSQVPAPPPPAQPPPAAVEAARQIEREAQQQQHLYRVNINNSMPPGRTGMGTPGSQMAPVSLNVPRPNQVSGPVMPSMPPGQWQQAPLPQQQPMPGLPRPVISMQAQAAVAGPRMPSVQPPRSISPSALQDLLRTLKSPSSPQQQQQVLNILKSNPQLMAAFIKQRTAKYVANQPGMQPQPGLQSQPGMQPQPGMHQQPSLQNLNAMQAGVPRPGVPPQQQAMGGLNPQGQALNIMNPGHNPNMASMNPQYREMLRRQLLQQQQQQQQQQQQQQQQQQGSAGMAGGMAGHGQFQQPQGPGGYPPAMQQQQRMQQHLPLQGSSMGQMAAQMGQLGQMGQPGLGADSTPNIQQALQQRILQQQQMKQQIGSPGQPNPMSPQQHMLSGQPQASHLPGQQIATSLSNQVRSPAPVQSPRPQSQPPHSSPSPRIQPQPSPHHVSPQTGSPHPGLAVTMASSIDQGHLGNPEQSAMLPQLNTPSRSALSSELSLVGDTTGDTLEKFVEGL

CNC(=O)Nc1ccc2c(c1)CCS21OC(=O)N(CC(=O)N(Cc2ccc(F)cc2)[C@@H](C)C(F)(F)F)C1=O (stereo partly specified)
inactive: inhibition (Hepatocyte [8]) | inhibition (Hepatocyte [9])
active: Activity (Mus musculus [1]) | inhibition (Mus musculus [2]) | inhibition (Mus musculus [3]) | inhibition (Mus musculus [4]) | inhibition (Mus musculus [5]) | inhibition (Mus musculus [6]) | inhibition (Adipocyte) | inhibition (Hepatocyte [7]) | inhibition [10]
